TRPC4 potent = positive allosteric modulators of TRPC4, primary screen, cell-based, mouse TRPC4beta, HEK293 mu-opioid, Fluo-4 calcium. hit rate 0.42% among 310,000. DAMGO EC20, Fluo-4 Ca2+ flux; active compounds read high. Short transient receptor potential channel 4 (Mus musculus), Q9QUQ5. B-score at 10 µM;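 active means B-score of calcium response area above 5 SD of library B-scores, with initial fluorescence ratio within 5 SD of library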
Target sequence (Q9QUQ5 whole entry, looked up): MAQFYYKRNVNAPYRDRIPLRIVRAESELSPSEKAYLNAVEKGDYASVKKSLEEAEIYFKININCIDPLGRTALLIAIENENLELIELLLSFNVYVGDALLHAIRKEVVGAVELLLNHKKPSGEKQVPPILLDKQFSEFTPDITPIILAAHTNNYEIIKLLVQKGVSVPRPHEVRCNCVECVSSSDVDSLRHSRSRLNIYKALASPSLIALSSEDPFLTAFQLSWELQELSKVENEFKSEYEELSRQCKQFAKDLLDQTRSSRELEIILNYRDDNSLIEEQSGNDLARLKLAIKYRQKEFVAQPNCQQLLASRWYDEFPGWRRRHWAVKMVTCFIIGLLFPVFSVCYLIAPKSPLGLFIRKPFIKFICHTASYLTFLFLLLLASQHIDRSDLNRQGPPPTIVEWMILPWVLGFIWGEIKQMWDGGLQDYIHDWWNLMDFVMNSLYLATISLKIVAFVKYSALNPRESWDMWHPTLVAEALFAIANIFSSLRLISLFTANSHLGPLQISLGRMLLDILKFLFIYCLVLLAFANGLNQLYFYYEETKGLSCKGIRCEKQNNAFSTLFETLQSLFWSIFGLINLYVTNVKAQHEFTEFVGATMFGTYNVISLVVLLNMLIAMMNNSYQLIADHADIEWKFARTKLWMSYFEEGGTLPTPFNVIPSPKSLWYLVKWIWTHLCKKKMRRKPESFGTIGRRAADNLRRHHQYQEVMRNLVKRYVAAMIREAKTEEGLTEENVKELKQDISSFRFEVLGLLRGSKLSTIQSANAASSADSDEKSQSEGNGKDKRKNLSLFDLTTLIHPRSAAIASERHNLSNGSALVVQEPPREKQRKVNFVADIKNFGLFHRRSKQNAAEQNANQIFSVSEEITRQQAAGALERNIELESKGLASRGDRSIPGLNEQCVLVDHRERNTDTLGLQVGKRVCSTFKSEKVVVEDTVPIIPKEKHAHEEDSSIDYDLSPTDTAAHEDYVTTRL
TRPC4 block = inhibitors of mouse TRPC4 channel, primary screen, Fluo4 calcium, HEK293 TRPC4beta/mu-opioid cells; Short transient receptor potential channel 4 (Mus musculus), Q9QUQ5; DAMGO-evoked Fluo4 calcium flux; active compounds read low; AID 2247, 2010; hit rate 0.39% among 300,000; B-score at 10 µM;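 active means B-score over 3 SD under the library average, no early fluorescence shift, positive overall ratio signal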
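material = TRPC4beta/mu-opioid receptor HEK293 cell line | probe or stimulus = sequential submaximal and maximal DAMGO stimulation | compound dosing = one concentration per compound | measured by = Fluo4 Ca2+ flux fluorescence | evaluation = integrated fluorescence ratio relative to baseline, converted to per-well B score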
TRPC4 act = activators of mouse TRPC4 channel, primary screen, Fluo4 calcium, HEK293 TRPC4beta/mu-opioid cells; Fluo4 calcium fluorescence; active compounds read high; hit rate 0.49% among 310,000; AID 2237, 2010; B-score at 10 µM;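 active means B-score above 5 SD of library B-scores, and initial fluorescence ratio not above library mean plus 5 SD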;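 further: positive B-score marks a calcium rise read as TRPC4 activation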
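Material: TRPC4beta and mu-opioid receptor HEK293 stable cells | Incubation: 45 min room-temperature Fluo4 loading, 110 s read | Detection: Kinetic Fluo4 calcium fluorescence | Measure: Integrated baseline-normalised fluorescence ratio, converted to per-well B score | Benchmarks: Low control buffer alone, high control maximal DAMGO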
TRPC6 inh = mouse TRPC6 channel inhibitors, primary screen, cell-based, HEK293, membrane potential dye. Short transient receptor potential channel 6 (Mus musculus), Q61143. ACh-evoked depolarization; active compounds read low. B-score at 10 µM. hit rate 1.1% among 310,000. AID 2553, 2010;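 active means B-score under library mean minus 3 SD, initial fluorescence not abnormally high, positive integrated signal ratio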;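 further: B-score derived from integrated fluorescence ratio over the kinetic read; more negative B-score means stronger inhibition of depolarization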
TRPC6 act = mouse TRPC6 channel activators, primary screen, cell-based, HEK293, membrane potential dye. Short transient receptor potential channel 6 (Mus musculus), Q61143. HEK293-TRPC6 membrane potential dye fluorescence; active compounds read high. B-score at 10 µM. hit rate 0.13% among 310,000. AID 2550, 2010;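 active means B-score of the integrated fluorescence ratio above library mean plus 3 SD, and starting fluorescence ratio within library mean plus 5 SD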;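 further: higher score means more depolarization so channel activation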
TRPC4 spec 2 = mouse TRPC4 off-target activity of TRPC6 inhibitors, second screen | inhibition, % at 10 µM | shares compounds with TRPC6 inh | hit rate 42% among 920 | HEK293 TRPC4/MOR, membrane potential dye fluorescence; channel activated by saturating DAMGO dose;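 active means compounds whose fluorescence signal differed from control wells by over 3 SD, either direction, in both duplicate plates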
TRPC4 spec = mouse TRPC4 modulation by TRPC6 hits, confirmation, selectivity assay for TRPC6 inhibitor project, cell-based, HEK293 TRPC4/mu-opioid, membrane potential dye; shares compounds with TRPC6 inh; membrane potential fluorescence; activity change, negative = inhibition, % at 10 µM; hit rate 61% among 920;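 active means rise or fall in signal beyond 3 SD of buffer-only wells in both replicate plates, either sign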;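 further: integrated kinetic ratio of fluorescence range over baseline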
HEK293 MPD ctr 2-1 = nonspecific membrane potential effects, parental HEK293, confirmation, counter-screen for TRPC6 inhibitor project, cell-based, second counter screen. hit rate 31% among 920. shares compounds with TRPC6 inh. signal change vs control, % at 10 µM. AID 2779, 2010. parental HEK293 membrane potential dye fluorescence; maximal acetylcholine challenge after compound addition;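 active means membrane potential signal moving either way by over 3 SD of the maximum-effect control, in both duplicate plates, meaning non-specific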
HEK293 MPD ctr-1 = membrane potential modulation in parental HEK293, confirmation, counter-screen for TRPC6 inhibitor project, cell-based. parental HEK293 membrane potential dye fluorescence. shares compounds with TRPC6 inh. hit rate 60% among 920. membrane potential signal change, % at 10 µM;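 active means membrane potential signal shifting up or down by more than 3 SD of buffer-only wells, on both duplicate plates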
HEK293 MPD ctr-2 = parental HEK293 membrane potential modulation, confirmation, counter-screen for TRPC6 modulator project, cell-based. hit rate 51% among 2,400. membrane potential dye fluorescence. shares compounds with TRPC6 inh. membrane potential signal change, % at 10 µM;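 active means membrane potential signal moves up or down beyond 5 SD from buffer-only wells, on both duplicate plates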
HEK293 MPD ctr 2-2 = second check of TRPC6 modulator effects in parental HEK293 cells | shares compounds with TRPC6 inh | membrane potential dye fluorescence; after compound, maximal acetylcholine stimulation | inhibition, % at 10 µM | hit rate 14% among 2,400 | AID 488926;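 active means membrane potential signal drops by more than 5 SD from the mean control signal, in both duplicate plates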
TRPC4/MOR mod = TRPC4 modulation by TRPC6 hit compounds, confirmation, selectivity assay for TRPC6 modulator project, cell-based, HEK293 TRPC4/mu-opioid, membrane potential dye, mouse; shares compounds with TRPC6 inh; membrane potential fluorescence; percent change from control (negative = decrease, positive = increase), % at 10 µM; hit rate 69% among 2,400; AID 488927, 2010;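 active means membrane potential signal moved up or down beyond 5 SD of buffer control wells, in both duplicate plates, actives on both sides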
TRPC4 ctr inh 2 = second check of whether TRPC6 modulators also affect mouse TRPC4; shares compounds with TRPC6 inh; HEK293 TRPC4/mu-opioid, membrane potential dye fluorescence; stimulated with maximal-effect DAMGO; inhibition, % at 10 µM; hit rate 55% among 2,400; AID 488928;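 active means drop in membrane potential signal beyond 5 SD of the control wells in both duplicate plates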;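 further: TRPC4 counter screen for TRPC6 hits run under conditions tuned for TRPC6 not TRPC4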
TRPC6 block conf = mouse TRPC6 channel inhibitors, confirmation, HEK293 cells, membrane potential dye, duplicate; shares compounds with TRPC6 inh; ACh-evoked depolarization; inhibition, % at 10 µM; hit rate 43% among 3,300;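 active means fluorescence ratio falls more than 5 SD below the full-stimulation control mean, in both duplicate runs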;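 further: integrated fluorescence ratio of peak minus minimum over baseline after agonist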
TRPC6 act confirm = mouse TRPC6 channel activators, confirmation, HEK293 cells, membrane potential dye, duplicate; shares compounds with TRPC6 inh; activation, % at 10 µM; AID 488961, 2010; HEK293-TRPC6 membrane potential dye fluorescence, FDSS; hit rate 11% among 2,800;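 active means ratio signal rise beyond 5 SD above unstimulated control wells' mean, seen in both duplicate runs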
Hits are given with their value; - = inactive; . = not tested or not shown. The list is not random: actives were taken first. Their share in the collection is about 2.3%.

SMILES	TRPC4 potent	TRPC4 block	TRPC4 act	TRPC6 inh	TRPC6 act	HEK293 MPD ctr-2	HEK293 MPD ctr 2-2	TRPC4/MOR mod	TRPC4 ctr inh 2	TRPC6 block conf	TRPC6 act confirm	others
COc1ccc(Sc2nc(-c3ccccn3)ncc2OC)cc1	-	-	-	-6.1	-	-99%	-	-15%	-	-	-
COc1ccc(CCNC(=O)CC(Cc2ccc(C)cc2)C(=O)O)cc1OC (configuration not stated)	-	-	-	-	-	.	.	.	.	.	.
COc1ccc(-n2cc(CNCCCn3ccnc3)c(-c3ccccc3Cl)n2)cc1	-	-	-	-	-	.	.	.	.	.	.
c1ccc2c(c1)CCc1ccccc1C2=C1CCNCC1	-	-	-	-7.2	-	.	.	.	.	-	-	TRPC4 spec 2=60%;TRPC4 spec=3.8%;HEK293 MPD ctr 2-1=-;HEK293 MPD ctr-1=2.8%
CCCCCCOC(=O)C(C#N)c1nc2ccccc2nc1N1CCN(CC)CC1 (configuration not stated)	-	-	-	-5.3	-	-	-	-29%	70%	-	-
O=C(COC(=O)c1c(Cl)cccc1Cl)NC1CCCCC1	-	-	-	-	12	121%	-	24%	-	.	171%
CN1CCN(CC(O)COc2ccc(Cl)cc2)CC1 (configuration not stated)	-	-	-	-	-	.	.	.	.	.	.
CC(=O)Nc1ccc(CN2CCN(C3CCCC3)C(CCO)C2)cc1 (configuration not stated)	-	-	-	-6.89	-	.	.	.	.	-	-	TRPC4 spec 2=-;TRPC4 spec=-;HEK293 MPD ctr 2-1=-;HEK293 MPD ctr-1=-
Cc1onc(-c2ccccc2Cl)c1C(=O)OCC(=O)N1CCN(c2ccccc2)CC1	-	-	-	-	-	.	.	.	.	.	.
COc1ccccc1N1CCN(CC(=O)Nc2ccc(CN3CCCCC3)cc2)CC1	-	-	-	-	-	.	.	.	.	.	.
Cc1ccc(NS(=O)(=O)c2ccc(C(=O)N3CCCC(C(F)(F)F)C3)cc2)cc1 (configuration not stated)	-	-	-	-	-	.	.	.	.	.	.
Cc1ccc(NC(=O)Cc2nnc(SCC(=O)c3ccc(Br)cc3)n2C)cc1	-	-	-	-	-	.	.	.	.	.	.
Brc1ccc2nc(-c3c[nH]c4ccccc34)cn2c1	-	-	-	-6.33	-	-	-	-10.5%	53.5%	-	-
Cc1nc2ccccc2n1Cc1ccccc1	-	-	-	-	-	.	.	.	.	.	.
CC(C)CCNC(=O)C(c1ccco1)N(Cc1cccs1)C(=O)Cn1nnc2ccccc21 (configuration not stated)	-	-	-	-	15	281%	-	72%	-	-	98%
COc1ccc(C2=NCCc3cc(OC)c(OC)cc32)cc1	-	-	-	-	-	.	.	.	.	.	.
COc1cc(S(=O)(=O)N2CCN(c3ccccc3F)CC2)ccc1Cl	-	-	-	-5	-	-	-	-	-	-	-
CCN(CC)S(=O)(=O)c1cccc(NC(=O)CNC2CCCCCC2)c1	-	-	-	-6.48	-	-	-	-	65.5%	43.0%	-
Cc1c(C(N)=O)c(-c2ccccc2)nn1-c1ccccc1	-	-	-	-	-	.	.	.	.	.	.
CN(CC(=O)OCC(=O)c1c(N)n(C)c(=O)n(C)c1=O)S(=O)(=O)c1ccc(Cl)cc1	-	-	-	-	-	.	.	.	.	.	.
CCOc1ccc2c(c1)-c1c(ssc1=S)C(C)(C)N2	-	-	-	-5.3	-	-	-	-22%	64%	-	-
CN(CC(=O)Nc1ccc(Cl)c(C(F)(F)F)c1)C(=O)Cc1c[nH]c2ccccc12	-	-	-	-5.7	-	-	-	-11%	48%	58%	-
O=C(NNC(=O)c1ccccc1O)c1cc2ccccc2o1	-	-	-	-	-	.	.	.	.	.	.
CCOc1c(Cl)cc(CNC(C)(C)CC(C)(C)C)cc1OC	-	-	-	-5.1	-	176%	86%	36%	75%	63%	.
CN(C)C(CNC(=O)CCNC(=O)c1ccc(Br)cc1)c1ccco1 (configuration not stated)	-	-	-	-	-	.	.	.	.	.	.
N#Cc1ccccc1NC(=O)CNc1ccccc1N1CCCCC1	-	-	-	-	-	.	.	.	.	.	.
CCOc1ccc(C(=O)N2CCN(Cc3ccccc3)CC2)cc1	-	-	-	-	-	.	.	.	.	.	.
